The values that follow come from ChEMBL document CHEMBL3526035, “Role of the intestinal peptide transporter PEPT1 in oseltamivir absorption: in vitro and in vivo studies” (Drug Metab Dispos, 2012).

The nature of data set [1]: Cmax in juvenile fasted Sprague-Dawley rat at 30 mg/kg, po administered as solution in bovine milk by HPLC-tandem mass spectrometry. It counts as ADME, organism-based. The arrangement: dose 30 mg/kg, route oral. The following applies: in vivo. The procedure, abridged: (§1)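 7-day-old Sprague-Dawley pups (9.7-18.9 g, both sexes), 15 per group. Given 30 mg/kg by oral gavage (10 ml/kg); breast-fed pups stayed with dams, fasted pups were removed 8 h before dosing. Blood taken by cardiac puncture under isoflurane at 0.25, 0.5, 1, 2 and 5 h, n=3 per time point (composite design). Dichlorvos-treated plasma assayed by LC-MS/MS; AUC0-5h by noncompartmental analysis.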

The nature of data set [2]: AUC(0 to 6 hrs) in adult fasted Sprague-Dawley rat at 30 mg/kg, po administered as water solution by HPLC-tandem mass spectrometry. It counts as ADME, organism-based. On the set-up: time < 6 hr, dose 30 mg/kg, route oral. As to conditions: plasma; call rule not given here. The procedure, abridged:
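Adult male Sprague-Dawley rats (243-283 g), jugular-cannulated, fasted from 6 h before dosing through the 6-h study. Given 30 mg/kg orally (free base) at 10 ml/kg, n=3/group. Blood sampled at 0.25-6 h into K2EDTA with dichlorvos esterase inhibitor. Plasma assayed by LC-MS/MS (0.1-500 μg/l). Noncompartmental analysis: linear-trapezoid AUC; infinity extrapolation via log-linear terminal λz.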

A short description of data set [3]: Tmax in healthy human at 150 mg, po administered as single dose by HPLC-tandem mass spectrometry under fasting conditions. The data set is classed as ADME, organism-based. The following applies: in vivo. Put shortly: (§2)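 Open-label crossover food-effect study in 18 healthy volunteers (9 male, 9 female, mean age 26). Each received a single 150 mg oral dose of the marketed formulation, once fasting from midnight and once after a high-fat, high-calorie breakfast, separated by a 7–10 day washout. Plasma and urine were collected over 0–72 h and assayed by HPLC-MS/MS for oseltamivir and carboxylate.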

A short description of data set [4]: Cmax in healthy human at 150 mg, po administered as single dose by HPLC-tandem mass spectrometry under fasting conditions. As to conditions: in vivo. The arrangement: dose 150 mg, route oral. It counts as ADME, organism-based. Put shortly: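 Open-label crossover in 18 healthy volunteers (9 male, 9 female, mean age 26). Each received marketed oseltamivir 150 mg orally, once fasted from midnight and once after a high-fat, high-calorie breakfast, with a 7-10 day washout. Plasma and urine collected over 0-72 h and analysed by HPLC-MS/MS. AUC and Cmax compared after log transformation.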

Data set [5] can be described thus: Drug uptake in CHOK1 cells expressing human PEPT1 at pH 5 by HPLC coupled with radiodetection analysis. As to conditions: chinese hamster, cho-k1, pH 5. The data set is classed as ADME, cell-based, Cricetulus griseus. The procedure, abridged: (§3)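 Accumulation of [14C]oseltamivir or its carboxylate in CHO-PEPT1 versus CHO-K1 cells. Conditions varied: KH buffer (with MES) or Hanks' balanced salt solution, pH 5 or 6 readjusted after substrate addition, 30 s to 15 min at 37°C. Uptake was quenched with ice-cold PBS-BSA, followed by Triton X-100 lysis, scintillation counting, and BCA protein normalization. HPLC-radiodetection checked ester stability.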

Data set [6] in a line: Tmax in adult fasted Sprague-Dawley rat at 30 mg/kg, po administered as water solution by HPLC-tandem mass spectrometry. The following applies: in vivo. It counts as ADME, organism-based. On the set-up: dose 30 mg/kg, route oral. The procedure, abridged:
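Male Sprague-Dawley rats (7–8 weeks, 243–283 g) had jugular-vein cannulas and 3 days' recovery. Fasting ran from 6 h predose through the 6 h study. Three rats per vehicle received 30 mg/kg oral (10 ml/kg). Blood was sampled 0.25–6 h into K2EDTA tubes with dichlorvos. Plasma was assayed by HPLC-MS/MS (0.1–500 µg/l). Tmax was read graphically (noncompartmental).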

Data set [7] in a line: Tmax in juvenile fasted Sprague-Dawley rat at 30 mg/kg, po administered as solution in bovine milk by HPLC-tandem mass spectrometry. The data set is classed as ADME, organism-based. The arrangement: dose 30 mg/kg, route oral. As to conditions: in vivo. The procedure, abridged: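 Seven-day-old Sprague-Dawley pups, males and females, 15 per group, were gavaged with 30 mg/kg (10 ml/kg). Breast-fed pups stayed with their dams; fasted pups were removed from 8 h predose through 5 h. Cardiac blood was drawn under isoflurane at 0.25, 0.5, 1, 2 and 5 h (composite, n=3/time point), with dichlorvos added. Plasma was analyzed by HPLC-MS/MS and Tmax read graphically.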

Data set [8] in a line: Drug uptake in CHOK1 cells incubated for 30s to 15 mins by HPLC coupled with radiodetection analysis. The data set is classed as ADME, cell-based, Cricetulus griseus. As to conditions: chinese hamster, cho-k1, 0.25 h. Put shortly:
as §3

Data set [9] can be described thus: Terminal half life in healthy human at 150 mg, po administered as single dose by HPLC-tandem mass spectrometry under fed conditions. It counts as ADME, organism-based. As to conditions: in vivo, read-out: beta t1/2 (converted). Put shortly: as §2
Data set [10] can be described thus: Cmax in juvenile breast-fed Sprague-Dawley rat at 30 mg/kg, po administered as water solution by HPLC-tandem mass spectrometry. The data set is classed as ADME, organism-based. On the set-up: dose 30 mg/kg, route oral. As to conditions: in vivo. The procedure, abridged: as §1
Data set [11] is described as follows: Drug uptake in CHOK1 cells expressing human PEPT1 at 100 uM after 10 mins by HPLC coupled with radiodetection analysis in presence of PEPT1 inhibitor valacyclovir. It counts as ADME, cell-based, Cricetulus griseus. The following applies: chinese hamster, cho-k1, 10 min. Put shortly: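 CHO-PEPT1 and parental CHO-K1 cells were washed in KH/MES buffer, then incubated 10 min at 37°C, pH 6, with 100 µM [14C]oseltamivir alone or with 20 mM of the inhibitor. The pH was readjusted after additions. Uptake was quenched with ice-cold PBS-BSA and cells were washed and lysed in 1% Triton X-100. Lysate radioactivity was normalized to BCA protein. Three experiments on separate days, triplicate wells.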

Data set [12] is described as follows: Drug uptake in CHOK1 cells at 100 uM at pH 4 to 8 after 10 mins by HPLC coupled with radiodetection analysis. It counts as ADME, cell-based, Cricetulus griseus. As to conditions: chinese hamster, cho-k1, pH 4, 10 min. Put shortly: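 [14C]oseltamivir at 100 μM incubated with CHO-K1 cells for 10 min at 37°C in KH buffer over pH 4-8, with pH readjusted after compound addition. Washed cells were lysed in Triton X-100, radioactivity counted and normalised to protein. Three independent experiments, each run in triplicate.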

The nature of data set [13]: Drug uptake in CHOK1 cells at 100 uM at 4 degC after 10 mins by HPLC coupled with radiodetection analysis. It counts as ADME, cell-based, Cricetulus griseus. The following applies: chinese hamster, cho-k1, 10 min. The procedure, abridged:
(§4)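 CHO-K1 cells held in KH buffer at pH 6. Incubated 10 min with [14C]oseltamivir at 100 μM, either with 20 mM Trp-Gly, valacyclovir or cefadroxil, or at 4°C (on ice) against 37°C. Quenched with ice-cold PBS-0.2% BSA, washed, lysed in 1% Triton X-100 at 60°C. Lysate counted by scintillation and normalised to BCA protein. Three experiments, each point in triplicate.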

Data set [14] is described as follows: Drug uptake in CHOK1 cells at 100 uM after 10 mins by HPLC coupled with radiodetection analysis in presence of PEPT1 inhibitor cefadroxil. The data set is classed as ADME, cell-based, Cricetulus griseus. As to conditions: chinese hamster, cho-k1, 10 min. The procedure, abridged: as §4
Data set [15] is described as follows: Drug uptake in CHOK1 cells expressing human PEPT1 at 100 uM at pH 4 to 8 after 10 mins by HPLC coupled with radiodetection analysis. It counts as ADME, cell-based, Cricetulus griseus. As to conditions: chinese hamster, cho-k1, pH 4, 10 min. The procedure, abridged:
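pH series from 4 to 8: CHO-PEPT1 and CHO-K1 cells were exposed to 100 µM [14C]oseltamivir (or 2 µM [3H]Gly-Sar) in KH/MES buffer, with pH readjusted after substrate addition, for 10 min at 37°C. Then quench in ice-cold PBS-BSA, Triton X-100 lysis and scintillation counting normalized to protein. Three independent experiments.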

Data set [16] in a line: Drug uptake in CHOK1 cells expressing human PEPT1 at 100 uM at 4 degC after 10 mins by HPLC coupled with radiodetection analysis. The data set is classed as ADME, cell-based, Cricetulus griseus. As to conditions: chinese hamster, cho-k1, 10 min. Put shortly:
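100 µM [14C]oseltamivir was incubated with CHO-PEPT1 and CHO-K1 cells for 10 min in KH/MES buffer pH 6, on ice (4°C) or on a 37°C block. Uptake was stopped with ice-cold PBS-BSA, cells were washed and lysed in Triton X-100, and radioactivity was counted per mg protein (BCA). Three independent experiments.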

As for `CCC(CC)O[C@@H]1C=C(C(=O)O)C[C@H](N)[C@H]1NC(C)=O` [OSELTAMIVIR CARBOXYLATE], the figures for the Cmax in data set [1], in [4] and in data set [10] were 2460 ng/mL, 551 ng/mL and 1500 ng/mL, respectively. The exposure AUC(0-t) at 6 h in data set [2] came out at 5910 ng·h/mL. The results for the Tmax in data set [3], in [6] and in data set [7] were 4.37 h, 64.8 min and 5 h, respectively. The Drug uptake entry in [5] and in data set [8] was “Active” in each case. In data set [9], the half-life was 492 min.

`CCOC(=O)C1=C[C@@H](OC(CC)CC)[C@H](NC(C)=O)[C@@H](N)C1` [OSELTAMIVIR]: the Cmax in [1] is 7990 ng/mL; in [4], 124 ng/mL; in data set [10] it was 6140 ng/mL. Moreover, in data set [2], the AUC(0-t) at 6 h worked out at 2680 ng·h/mL. Further, the Drug uptake result in data set [11] is “Not Active”; in data set [5] it was “Active”; in data set [12], “Active”; in data set [8], “Active”; in [13], “Not Active”; in data set [14], “Not Active”. The Drug uptake entry is reported as “Active” in data set [15] and “Not Active” in data set [16]. Further, the Tmax came to 0.806 h in data set [3], 49.8 min in data set [6] and 1 h in data set [7]. For the same molecule, the half-life in [9] was 129 min.
